# ChEMBL document CHEMBL3271935, “Synthesis and biological activity of some broad-spectrum N-acylphenyglycine cephalosporins” (1977)
# Assays:
# [1] = tested on: Pseudomonas aeruginosa; assay: Antibacterial activity against Pseudomonas aeruginosa 1504 assessed as growth inhibition; type: functional
# In short: (§1)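 Broth MIC by the standard microtiter technique in unbuffered Mueller-Hinton broth.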
# [2] = tested on: Klebsiella pneumoniae; assay: Antibacterial activity against Klebsiella pneumoniae 4200 assessed as growth inhibition by two-fold agar dilution method; type: functional
# In short: (§2)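 MIC (μg/mL) by twofold agar dilution on Trypticase soy agar buffered to pH 6.0.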
# [3] = tested on: Pseudomonas aeruginosa; assay: Antibacterial activity against Pseudomonas aeruginosa 647 assessed as growth inhibition; type: functional; in short: as §1
# [4] = tested on: Pseudomonas aeruginosa; assay: Antibacterial activity against Pseudomonas aeruginosa 864 assessed as growth inhibition; type: functional; in short: as §1
# [5] = tested on: Klebsiella aerogenes; assay: Antibacterial activity against Enterobacter aerogenes ATCC 13048 assessed as growth inhibition by two-fold agar dilution method; type: functional; in short: as §2
# [6] = tested on: Escherichia coli; assay: Antibacterial activity against Escherichia coli 12140 assessed as growth inhibition by two-fold agar dilution method; type: functional; in short: as §2
# [7] = tested on: Staphylococcus aureus; assay: Antibacterial activity against penicillin G resistant Staphylococcus aureus HH 127 assessed as growth inhibition by two-fold agar dilution method; type: functional
# In short: (§3)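 Twofold agar dilution on Trypticase soy agar buffered to pH 6.0. MIC reported in μg/mL.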
# [8] = tested on: Pseudomonas aeruginosa; assay: Antibacterial activity against Pseudomonas aeruginosa 219 assessed as growth inhibition; type: functional; in short: as §1
# [9] = tested on: Pseudomonas aeruginosa; assay: Antibacterial activity against Pseudomonas aeruginosa HH 63 assessed as growth inhibition by two-fold agar dilution method; type: functional; in short: as §2
# [10] = tested on: Morganella morganii; assay: Antibacterial activity against indole positive Proteus morganii 179 assessed as growth inhibition by two-fold agar dilution method; type: functional; in short: as §2
# [11] = tested on: Salmonella paratyphi; assay: Antibacterial activity against Salmonella paratyphi ATCC 12176 assessed as growth inhibition by two-fold agar dilution method; type: functional, Salmonella enterica subsp. enterica serovar Paratyphi A; conditions: Salmonella enterica; in short: as §3
# [12] = tested on: Escherichia coli; assay: Antibacterial activity against Escherichia coli 12140 infected in sc dosed mouse administered at 1 to 5 hrs measured for 3 days; type: functional; conditions: Escherichia coli, 12140, sc; read-out: PD50
# In short: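 Mice infected intraperitoneally with about 2×10^3 organisms per mouse of E. coli 12140 culture diluted in 5% hog gastric mucin, giving uniformly lethal infection. Fourfold dilutions given subcutaneously in equally divided portions at 1 and 5 h postinfection, five groups per compound. Survivors observed 3 days. PD50 is total dose (mg/kg) protecting 50%, calculated by Litchfield–Wilcoxon method.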
# [13] = tested on: Pseudomonas aeruginosa; assay: Antibacterial activity against Pseudomonas aeruginosa 1062 assessed as growth inhibition; type: functional; in short: as §1
# [14] = tested on: Pseudomonas aeruginosa; assay: Antibacterial activity against Pseudomonas aeruginosa 1063 assessed as growth inhibition; type: functional; in short: as §1
# [15] = tested on: Pseudomonas aeruginosa; assay: Antibacterial activity against Pseudomonas aeruginosa 1042 assessed as growth inhibition; type: functional; in short: as §1
# [16] = tested on: Pseudomonas aeruginosa; assay: Antibacterial activity against Pseudomonas aeruginosa 1106 assessed as growth inhibition; type: functional; in short: as §1
compound,measurement,setting,value
CC1(C)S[C@@H]2[C@H](NC(=O)C(C(=O)O)c3ccccc3)C(=O)N2[C@H]1C(=O)O (stereo partly specified) [CARBENICILLIN],MIC,[1],63 µg/mL
same,MIC,[2],6.3 µg/mL
same,MIC,[3],63 µg/mL
same,MIC,[4],500 µg/mL
same,MIC,[5],12.5 µg/mL
same,MIC,[6],6.3 µg/mL
same,MIC,[7],3.1 µg/mL
same,MIC,[8],63 µg/mL
same,MIC,[9],50 µg/mL
same,MIC,[10],0.8 µg/mL
same,MIC,[11],6.3 µg/mL
same,ED50,[12],25 mg/kg
same,MIC,[13],63 µg/mL
same,MIC,[14],63 µg/mL
same,MIC,[15],63 µg/mL
same,MIC,[16],125 µg/mL
